ChEMBL document CHEMBL1759918, “2-Substituted 5,6-dimethyl-3-phenylsulfonyl-pyrazolo[1,5-a]pyrimidines: new series of highly potent and specific serotonin 5-HT6 receptor antagonists” (Eur J Med Chem, 2011)
Activity calls are given as the source filed them. No cut-off for these calls is given here.

Columns and labels:
[1] = biological target: T1, 5-hydroxytryptamine receptor 6 (Homo sapiens, UniProt P50406); assay: Antagonist activity at human recombinant 5HT6 receptor expressed in HEK293 cells assessed as inhibition of serotonin-induced cAMP production after 2 hrs; format: functional, cell-based
In short: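 Tetracycline-induced (1 ug/mL, day before) T-Rex HEK cells expressing 5-HT6R, EDTA-harvested, in HBSS/5 mM HEPES pH 7.4/0.05% BSA with IBMX; ~4000 cells/well. Compound premixed with serotonin (final 10 nM, 0.32% DMSO), 2 h; cAMP by LANCE kit. Duplicates; 4-parameter IC50; Ki = IC50/(1+[Ag]/EC50), serotonin EC50 measured on same plates.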

[2] = biological target: T1, 5-hydroxytryptamine receptor 6; assay: Displacement of [3H]lysergic acid diethylamide from human recombinant 5HT6 receptor
[3] = biological target: Histamine H1 receptor (Homo sapiens) (UniProt P35367); assay: Binding affinity to Histaminergic H1 receptor at 10 uM by radioligand binding assay
In short: (§1)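 Outsourced competitive radioligand displacement against target-specific labelled ligands, using the contractor's own protocol for each target. Single test concentration; duplicates, mean ± SD.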

[4] = biological target: Histamine H3 receptor (Homo sapiens) (UniProt Q9Y5N1); assay: Binding affinity to Histaminergic H3 receptor at 10 uM by radioligand binding assay; in short: as §1
[5] = biological target: Muscarinic acetylcholine receptor M3 (Homo sapiens) (UniProt P20309); assay: Binding affinity to Muscarinic M3 receptor at 10 uM by radioligand binding assay; in short: as §1
[6] = biological target: Sodium-dependent noradrenaline transporter (Homo sapiens) (UniProt P23975); assay: Binding affinity to norepinephrine transporter at 10 uM by radioligand binding assay
In short: (§2)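 Panel screen of 56 targets (GPCRs, ion channels, transporters) run by a contract lab under its own protocols; each target scored by competition of a single 10 µM compound concentration with its target-specific radioligand, given as percent displacement; duplicates, mean ± SD.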

[7] = Binding affinity to GABAB receptor at 10 uM by radioligand binding assay; in short: as §1
[8] = Binding affinity to GABA transporter at 10 uM by radioligand binding assay; in short: as §1
[9] = Binding affinity to Potassium channel at 10 uM by radioligand binding assay; in short: as §2
[10] = Binding affinity to NMDA receptor glycine binding site at 10 uM by radioligand binding assay; in short: as §1
[11] = biological target: 5-hydroxytryptamine receptor 1B (Homo sapiens) (UniProt P28222); assay: Binding affinity to 5HT1B receptor at 10 uM by radioligand binding assay; in short: as §1
[12] = Binding affinity to GABAA receptor Ro-15-1788 binding site at 10 uM by radioligand binding assay; in short: as §1
[13] = biological target: Voltage-gated inwardly rectifying potassium channel KCNH2 (Homo sapiens, UniProt Q12809); assay: Antagonist activity at human ERG by patch clamp method; format: functional
[14] = biological target: Adenosine receptor A1 (Homo sapiens) (UniProt P30542); assay: Binding affinity to Adenosinergic A1 receptor at 10 uM by radioligand binding assay; in short: as §1
[15] = biological target: Muscarinic acetylcholine receptor M2 (Homo sapiens) (UniProt P08172); assay: Binding affinity to Muscarinic M2 receptor at 10 uM by radioligand binding assay; in short: as §1
[16] = Binding affinity to Kainate receptor at 10 uM by radioligand binding assay; in short: as §1
[17] = biological target: D(3) dopamine receptor (Homo sapiens) (UniProt P35462); assay: Binding affinity to Dopaminergic D3 receptor at 10 uM by radioligand binding assay; in short: as §1
[18] = Binding affinity to Sodium channel at 10 uM by radioligand binding assay; in short: as §2
[19] = biological target: Sigma non-opioid intracellular receptor 1 (Homo sapiens) (UniProt Q99720); assay: Binding affinity to sigma 1 receptor at 10 uM by radioligand binding assay; in short: as §2
[20] = biological target: Sodium- and chloride-dependent glycine transporter 2 (Homo sapiens) (UniProt Q9Y345); assay: Binding affinity to Glycine transporter at 10 uM by radioligand binding assay; in short: as §1
HEK293 = assay: Ratio of IC50 for human recombinant 5HT6 receptor expressed in human HEK293 cells to IC50 for human recombinant 5HT2B receptor expressed in human HEK293 cells; format: cell-based
In short: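 5-HT6 arm: tetracycline-induced (1 ug/mL, day before) T-Rex 5-HT6R-HEK cells, ~4000 cells/well in HBSS/5 mM HEPES pH 7.4/0.05% BSA, 500 µM IBMX final; compound with 10 nM serotonin, 2 h; cAMP by LANCE TR-FRET. 5-HT2B arm: Fura-2-loaded 5-HT2BR-HEK cells in cuvette, 340/380 nm excitation, 510 nm emission, response to 5 µM α-methylserotonin. IC50 from 4-parameter fits, duplicates.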

Homo sapiens = species: Homo sapiens; assay: Ratio of Ki for human recombinant 5HT6 receptor to Ki for human recombinant 5HT2B receptor
[21] = biological target: 5-hydroxytryptamine receptor 2C (Homo sapiens) (UniProt P28335); assay: Binding affinity to 5HT2C receptor at 10 uM by radioligand binding assay; in short: as §1
[22] = biological target: Alpha-1A adrenergic receptor (Homo sapiens) (UniProt P35348); assay: Binding affinity to Adrenergic alpha1A receptor at 10 uM by radioligand binding assay; in short: as §1
[23] = biological target: Mitogen-activated protein kinase 10 (Homo sapiens) (UniProt P53779); assay: Binding affinity to MAPK10 at 10 uM by radioligand binding assay; in short: as §1
[24] = biological target: Adenosine receptor A2a (Homo sapiens) (UniProt P29274); assay: Binding affinity to Adenosinergic A2A receptor at 10 uM by radioligand binding assay; in short: as §1
[25] = biological target: Mitogen-activated protein kinase 8 (Homo sapiens) (UniProt P45983); assay: Binding affinity to MAPK8 at 10 uM by radioligand binding assay; in short: as §1
[26] = Binding affinity to L-type calcium channel bezothiazepine binding site at 10 uM by radioligand binding assay; in short: as §1
[27] = biological target: D(4) dopamine receptor (Homo sapiens) (UniProt P21917); assay: Binding affinity to Dopaminergic D4.4 receptor at 10 uM by radioligand binding assay; in short: as §1
[28] = Binding affinity to L-type calcium channel dihydropyridine binding site at 10 uM by radioligand binding assay; in short: as §1
[29] = biological target: D(2) dopamine receptor (Homo sapiens) (UniProt P14416); assay: Binding affinity to Dopaminergic D2L receptor at 10 uM by radioligand binding assay; in short: as §1
[30] = Binding affinity to Nicotinic receptor at 10 uM by radioligand binding assay; in short: as §1
[31] = biological target: Alpha-1B adrenergic receptor (Homo sapiens) (UniProt P35368); assay: Binding affinity to Adrenergic Alpha-1B receptor at 10 uM by radioligand binding assay; in short: as §1
[32] = Binding affinity to sigma2 receptor at 10 uM by radioligand binding assay; in short: as §2
[33] = Binding affinity to NMDA receptor phencyclidine binding site at 10 uM by radioligand binding assay; in short: as §1
[34] = biological target: Alpha-1D adrenergic receptor (Homo sapiens) (UniProt P25100); assay: Binding affinity to Adrenergic Alpha-1D receptor at 10 uM by radioligand binding assay; in short: as §1
[35] = biological target: Death-associated protein kinase 2 (Homo sapiens) (UniProt Q9UIK4); assay: Binding affinity to DAPK2 at 10 uM by radioligand binding assay; in short: as §1
[36] = Binding affinity to GABAA receptor flunitrazepam binding site at 10 uM by radioligand binding assay; in short: as §1
[37] = Binding affinity to N-type calcium channel at 10 uM by radioligand binding assay; in short: as §1
[38] = biological target: D(1A) dopamine receptor (Homo sapiens) (UniProt P21728); assay: Binding affinity to Dopaminergic D1 receptor at 10 uM by radioligand binding assay; in short: as §1
[39] = biological target: Neuropeptide Y receptor type 2 (Homo sapiens) (UniProt P49146); assay: Binding affinity to Neuropeptide Y Y2 receptor at 10 uM by radioligand binding assay; in short: as §1
[40] = biological target: Cyclin-dependent kinase 5 (Homo sapiens) (UniProt Q00535); assay: Binding affinity to CDK5 at 10 uM by radioligand binding assay; in short: as §1
[41] = biological target: Muscarinic acetylcholine receptor M1 (Homo sapiens) (UniProt P11229); assay: Binding affinity to Muscarinic M1 receptor at 10 uM by radioligand binding assay; in short: as §1
[42] = Binding affinity to Dopaminergic D4.2 receptor at 10 uM by radioligand binding assay; in short: as §1
[43] = biological target: Substance-P receptor (Homo sapiens) (UniProt P25103); assay: Binding affinity to tachykinin NK1 receptor at 10 uM by radioligand binding assay; in short: as §2
[44] = biological target: Death-associated protein kinase 3 (Homo sapiens) (UniProt O43293); assay: Binding affinity to DAPK3 at 10 uM by radioligand binding assay; in short: as §1
[45] = biological target: Histamine H2 receptor (Homo sapiens) (UniProt P25021); assay: Binding affinity to Histaminergic H2 receptor at 10 uM by radioligand binding assay; in short: as §1
[46] = biological target: Sodium-dependent dopamine transporter (Homo sapiens) (UniProt Q01959); assay: Binding affinity to Dopamine transporter at 10 uM by radioligand binding assay; in short: as §1
[47] = biological target: Alpha-2A adrenergic receptor (Homo sapiens) (UniProt P08913); assay: Binding affinity to Adrenergic alpha2A receptor at 10 uM by radioligand binding assay; in short: as §1
[48] = biological target: Sodium-dependent serotonin transporter (Homo sapiens) (UniProt P31645); assay: Binding affinity to Serotonin transporter at 10 uM by radioligand binding assay; in short: as §2
[49] = biological target: 5-hydroxytryptamine receptor 3A (Homo sapiens) (UniProt P46098); assay: Binding affinity to 5HT3 receptor at 10 uM by radioligand binding assay; in short: as §1
[50] = biological target: D(2) dopamine receptor (Homo sapiens) (UniProt P14416); assay: Binding affinity to Dopaminergic D2S receptor at 10 uM by radioligand binding assay; in short: as §1
[51] = biological target: Death-associated protein kinase 1 (Homo sapiens) (UniProt P53355); assay: Binding affinity to DAPK1 at 10 uM by radioligand binding assay; in short: as §1
[52] = Binding affinity to Dopaminergic D4.7 receptor at 10 uM by radioligand binding assay; in short: as §1
[53] = biological target: 5-hydroxytryptamine receptor 1A (Homo sapiens) (UniProt P08908); assay: Binding affinity to 5HT1A receptor at 10 uM by radioligand binding assay; in short: as §1
[54] = Binding affinity to imidazoline I2 receptor at 10 uM by radioligand binding assay; in short: as §2
[55] = biological target: Neuropeptide Y receptor type 1 (Homo sapiens) (UniProt P25929); assay: Binding affinity to Neuropeptide Y Y1 receptor at 10 uM by radioligand binding assay; in short: as §1
[56] = Binding affinity to AMPA receptor at 10 uM by radioligand binding assay; in short: as §1

T1 sequence (P50406 whole entry): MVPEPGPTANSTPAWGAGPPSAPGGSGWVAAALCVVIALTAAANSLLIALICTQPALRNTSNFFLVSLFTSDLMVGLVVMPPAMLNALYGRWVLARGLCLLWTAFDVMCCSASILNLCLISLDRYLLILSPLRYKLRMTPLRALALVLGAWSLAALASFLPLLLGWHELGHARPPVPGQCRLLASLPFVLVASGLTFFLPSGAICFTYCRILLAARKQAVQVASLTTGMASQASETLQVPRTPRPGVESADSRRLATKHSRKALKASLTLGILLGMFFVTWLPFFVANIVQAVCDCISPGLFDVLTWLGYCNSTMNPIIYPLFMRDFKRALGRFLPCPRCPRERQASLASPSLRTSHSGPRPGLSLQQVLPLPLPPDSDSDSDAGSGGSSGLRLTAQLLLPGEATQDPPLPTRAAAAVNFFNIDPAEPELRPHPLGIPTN
D(2) dopamine receptor (Homo sapiens), sequence (P14416 whole entry): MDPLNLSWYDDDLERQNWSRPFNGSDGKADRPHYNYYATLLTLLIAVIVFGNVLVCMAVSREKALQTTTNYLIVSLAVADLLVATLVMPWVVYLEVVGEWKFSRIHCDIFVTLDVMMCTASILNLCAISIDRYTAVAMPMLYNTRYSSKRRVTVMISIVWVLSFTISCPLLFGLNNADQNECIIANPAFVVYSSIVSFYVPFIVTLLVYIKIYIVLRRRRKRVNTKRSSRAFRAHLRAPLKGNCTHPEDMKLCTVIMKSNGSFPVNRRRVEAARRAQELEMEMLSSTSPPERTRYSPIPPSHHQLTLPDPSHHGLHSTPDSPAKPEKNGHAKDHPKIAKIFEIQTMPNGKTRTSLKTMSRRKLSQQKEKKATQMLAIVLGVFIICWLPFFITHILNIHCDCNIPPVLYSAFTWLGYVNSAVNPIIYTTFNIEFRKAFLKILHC
Muscarinic acetylcholine receptor M1 (Homo sapiens), sequence (P11229 whole entry): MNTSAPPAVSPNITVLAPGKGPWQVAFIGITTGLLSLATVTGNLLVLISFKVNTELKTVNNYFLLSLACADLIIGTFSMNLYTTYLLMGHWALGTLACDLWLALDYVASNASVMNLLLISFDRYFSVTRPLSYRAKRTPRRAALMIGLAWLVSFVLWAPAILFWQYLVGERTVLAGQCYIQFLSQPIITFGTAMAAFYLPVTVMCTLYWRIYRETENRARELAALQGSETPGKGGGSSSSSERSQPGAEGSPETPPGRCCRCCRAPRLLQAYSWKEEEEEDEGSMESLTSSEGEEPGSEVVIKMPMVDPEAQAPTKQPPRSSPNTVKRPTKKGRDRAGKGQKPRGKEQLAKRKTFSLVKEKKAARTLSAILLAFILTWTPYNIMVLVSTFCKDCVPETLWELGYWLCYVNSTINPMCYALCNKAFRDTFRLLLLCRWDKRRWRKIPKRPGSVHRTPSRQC
Sodium- and chloride-dependent glycine transporter 2 (Homo sapiens), sequence (Q9Y345 whole entry): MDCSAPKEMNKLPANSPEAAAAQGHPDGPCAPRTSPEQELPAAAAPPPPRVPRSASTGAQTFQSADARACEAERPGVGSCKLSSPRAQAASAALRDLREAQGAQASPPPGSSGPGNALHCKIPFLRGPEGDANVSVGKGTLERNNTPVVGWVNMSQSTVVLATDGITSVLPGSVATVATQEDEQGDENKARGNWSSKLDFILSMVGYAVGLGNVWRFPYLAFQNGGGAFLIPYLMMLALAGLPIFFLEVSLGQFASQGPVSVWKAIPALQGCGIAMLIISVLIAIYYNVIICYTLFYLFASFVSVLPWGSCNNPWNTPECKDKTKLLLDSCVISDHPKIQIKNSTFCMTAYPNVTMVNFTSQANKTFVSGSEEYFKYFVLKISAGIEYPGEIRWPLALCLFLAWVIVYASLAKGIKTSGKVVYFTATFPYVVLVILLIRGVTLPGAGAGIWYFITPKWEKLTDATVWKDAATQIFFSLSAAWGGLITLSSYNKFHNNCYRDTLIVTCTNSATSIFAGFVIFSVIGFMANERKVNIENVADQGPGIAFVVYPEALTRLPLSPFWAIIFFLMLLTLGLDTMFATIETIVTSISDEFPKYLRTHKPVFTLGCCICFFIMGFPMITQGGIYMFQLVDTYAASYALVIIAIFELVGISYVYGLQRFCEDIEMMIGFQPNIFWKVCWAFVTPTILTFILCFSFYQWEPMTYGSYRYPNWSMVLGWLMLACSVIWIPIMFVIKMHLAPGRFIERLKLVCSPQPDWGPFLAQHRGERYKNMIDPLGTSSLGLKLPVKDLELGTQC
Histamine H3 receptor (Homo sapiens), sequence (Q9Y5N1 whole entry): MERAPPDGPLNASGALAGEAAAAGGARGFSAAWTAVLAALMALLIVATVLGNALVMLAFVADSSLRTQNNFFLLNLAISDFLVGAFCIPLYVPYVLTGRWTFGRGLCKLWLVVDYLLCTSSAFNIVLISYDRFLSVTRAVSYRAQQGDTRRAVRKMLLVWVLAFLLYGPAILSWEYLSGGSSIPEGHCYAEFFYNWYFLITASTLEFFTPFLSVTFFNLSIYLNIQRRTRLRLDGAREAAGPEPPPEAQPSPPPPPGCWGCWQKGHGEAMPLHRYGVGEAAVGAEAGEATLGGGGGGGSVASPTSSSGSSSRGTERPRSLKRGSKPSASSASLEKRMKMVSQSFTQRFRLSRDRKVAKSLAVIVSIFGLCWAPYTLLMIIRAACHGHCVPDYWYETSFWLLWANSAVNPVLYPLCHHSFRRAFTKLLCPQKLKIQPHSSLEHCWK
Muscarinic acetylcholine receptor M3 (Homo sapiens), sequence (P20309 whole entry, looked up): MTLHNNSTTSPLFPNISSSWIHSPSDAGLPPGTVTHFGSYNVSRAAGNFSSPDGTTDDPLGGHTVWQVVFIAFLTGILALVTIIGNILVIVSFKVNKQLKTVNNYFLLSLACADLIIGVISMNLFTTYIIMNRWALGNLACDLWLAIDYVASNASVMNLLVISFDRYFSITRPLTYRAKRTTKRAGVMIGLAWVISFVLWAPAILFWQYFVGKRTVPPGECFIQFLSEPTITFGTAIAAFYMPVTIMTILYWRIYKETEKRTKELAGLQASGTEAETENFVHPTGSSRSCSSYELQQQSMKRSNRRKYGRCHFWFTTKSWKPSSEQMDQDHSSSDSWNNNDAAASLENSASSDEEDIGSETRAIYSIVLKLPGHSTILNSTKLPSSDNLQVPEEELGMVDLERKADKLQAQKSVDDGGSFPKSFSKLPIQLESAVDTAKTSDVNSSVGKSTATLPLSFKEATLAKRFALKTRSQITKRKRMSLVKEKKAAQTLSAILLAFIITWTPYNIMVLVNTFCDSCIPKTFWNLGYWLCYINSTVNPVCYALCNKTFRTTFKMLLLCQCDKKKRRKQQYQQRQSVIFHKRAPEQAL
D(3) dopamine receptor (Homo sapiens), sequence (P35462 whole entry): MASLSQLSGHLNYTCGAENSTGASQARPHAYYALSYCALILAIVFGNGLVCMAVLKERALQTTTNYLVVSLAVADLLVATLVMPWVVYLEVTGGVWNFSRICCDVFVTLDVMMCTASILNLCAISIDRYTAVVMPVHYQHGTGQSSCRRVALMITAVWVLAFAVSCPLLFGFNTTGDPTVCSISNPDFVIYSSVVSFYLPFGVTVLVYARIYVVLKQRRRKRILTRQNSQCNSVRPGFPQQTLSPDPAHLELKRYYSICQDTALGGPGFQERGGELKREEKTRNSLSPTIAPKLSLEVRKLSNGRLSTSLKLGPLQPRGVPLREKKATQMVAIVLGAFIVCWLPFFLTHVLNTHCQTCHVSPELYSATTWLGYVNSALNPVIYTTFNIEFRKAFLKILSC
5-hydroxytryptamine receptor 1A (Homo sapiens), sequence (P08908 whole entry): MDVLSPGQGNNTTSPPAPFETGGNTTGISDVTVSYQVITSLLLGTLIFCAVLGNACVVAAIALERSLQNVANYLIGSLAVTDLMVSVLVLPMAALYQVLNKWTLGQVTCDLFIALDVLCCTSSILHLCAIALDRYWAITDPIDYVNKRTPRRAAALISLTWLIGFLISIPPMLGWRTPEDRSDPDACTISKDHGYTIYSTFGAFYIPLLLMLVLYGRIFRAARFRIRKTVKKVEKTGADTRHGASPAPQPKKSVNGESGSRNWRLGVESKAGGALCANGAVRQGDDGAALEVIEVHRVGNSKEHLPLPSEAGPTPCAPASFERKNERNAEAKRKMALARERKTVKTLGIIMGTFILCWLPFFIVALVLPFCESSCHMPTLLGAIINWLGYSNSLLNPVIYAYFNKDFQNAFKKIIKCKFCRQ
Mitogen-activated protein kinase 8 (Homo sapiens), sequence (P45983 whole entry): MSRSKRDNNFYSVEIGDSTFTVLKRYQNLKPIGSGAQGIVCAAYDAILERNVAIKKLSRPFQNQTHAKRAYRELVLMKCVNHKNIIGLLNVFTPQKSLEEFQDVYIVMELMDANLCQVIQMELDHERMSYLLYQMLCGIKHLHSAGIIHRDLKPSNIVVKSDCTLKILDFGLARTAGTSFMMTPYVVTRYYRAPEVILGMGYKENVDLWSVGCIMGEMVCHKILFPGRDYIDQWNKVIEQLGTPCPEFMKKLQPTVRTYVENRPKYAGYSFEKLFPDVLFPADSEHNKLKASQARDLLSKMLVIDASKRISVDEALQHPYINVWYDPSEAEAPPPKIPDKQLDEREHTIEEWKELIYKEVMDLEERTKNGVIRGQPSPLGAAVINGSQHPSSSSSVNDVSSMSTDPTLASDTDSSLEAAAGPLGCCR
Adenosine receptor A1 (Homo sapiens), sequence (P30542 whole entry): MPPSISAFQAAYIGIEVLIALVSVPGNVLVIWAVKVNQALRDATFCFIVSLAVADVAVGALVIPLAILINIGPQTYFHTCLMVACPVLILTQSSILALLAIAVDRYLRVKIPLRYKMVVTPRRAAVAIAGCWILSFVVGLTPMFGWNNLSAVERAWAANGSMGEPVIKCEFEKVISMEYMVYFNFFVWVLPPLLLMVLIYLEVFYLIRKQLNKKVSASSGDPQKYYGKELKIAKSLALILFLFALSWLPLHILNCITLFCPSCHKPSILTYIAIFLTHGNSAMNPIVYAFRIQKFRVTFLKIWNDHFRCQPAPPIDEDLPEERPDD
Sigma non-opioid intracellular receptor 1 (Homo sapiens), sequence (Q99720 whole entry): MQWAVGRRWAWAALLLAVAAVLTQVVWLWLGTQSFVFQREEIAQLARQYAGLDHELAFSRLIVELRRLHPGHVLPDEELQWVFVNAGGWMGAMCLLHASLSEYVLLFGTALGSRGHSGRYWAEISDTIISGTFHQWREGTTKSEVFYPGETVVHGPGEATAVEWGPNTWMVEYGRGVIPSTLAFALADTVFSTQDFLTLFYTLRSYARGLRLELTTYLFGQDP

## CCSc1nn2c(C)cc(C)nc2c1S(=O)(=O)c1ccccc1
[1]
  Ki: 1.91 nM

## Cc1cc(C)n2nc(N(C)C)c(S(=O)(=O)c3ccccc3)c2n1
[1]
  Ki: 14.5 nM

## Cc1cc(C)n2nc(OCCN(C)C)c(S(=O)(=O)c3ccccc3)c2n1
[1]
  Ki: 2200 nM

## CSc1nn2c(C)cc(C)nc2c1S(=O)(=O)c1ccccc1
[2]
  Ki: 2 nM

## Cc1cc(C)n2nc(N(C)CCN(C)C)c(S(=O)(=O)c3ccccc3)c2n1
[1]
  Ki: 489 nM

## Cc1cc(C)n2nc(OCCO)c(S(=O)(=O)c3ccccc3)c2n1
[1]
  Ki: 283 nM
[2]
  Ki: 22.2 nM

## CNc1nn2c(C)cc(C)nc2c1S(=O)(=O)c1ccccc1
[3]
  Activity: inactive
[4]
  Activity: inactive
[5]
  Activity: inactive
[6]
  Activity: inactive
[7]
  Activity: inactive
[8]
  Activity: inactive
[9]
  Activity: inactive
[10]
  Activity: inactive
[11]
  Activity: inactive
[12]
  Activity: inactive
[13]
  IC50: > 30 µM
[14]
  Activity: inactive
[15]
  Activity: inactive
[16]
  Activity: inactive
[17]
  Activity: inactive
[18]
  Activity: inactive
[19]
  Activity: inactive
[20]
  Activity: inactive
HEK293
  Ratio: 1000
Homo sapiens
  Ratio: 5000
[21]
  Activity: inactive
[22]
  Activity: inactive
[23]
  Activity: inactive
[24]
  Activity: inactive
[25]
  Activity: inactive
[26]
  Activity: inactive
[27]
  Activity: inactive
[28]
  Activity: inactive
[2]
  Ki: 0.2 nM
[29]
  Activity: inactive
[30]
  Activity: inactive
[31]
  Activity: inactive
[32]
  Activity: inactive
[33]
  Activity: inactive
[34]
  Activity: inactive
[35]
  Activity: inactive
[36]
  Activity: inactive
[37]
  Activity: inactive
[38]
  Activity: inactive
[39]
  Activity: inactive
[40]
  Activity: inactive
[41]
  Activity: inactive
[42]
  Activity: inactive
[43]
  Activity: inactive
[44]
  Activity: inactive
[45]
  Activity: inactive
[46]
  Activity: inactive
[47]
  Activity: inactive
[48]
  Activity: inactive
[49]
  Activity: inactive
[50]
  Activity: inactive
[51]
  Activity: inactive
[52]
  Activity: inactive
[53]
  Activity: inactive
[54]
  Activity: inactive
[55]
  Activity: inactive
[56]
  Activity: inactive

## Cc1cc(C)n2nc(NCCN(C)C)c(S(=O)(=O)c3ccccc3)c2n1
[1]
  Ki: 2600 nM

## Cc1cc(C)n2nc(C)c(S(=O)(=O)c3ccccc3)c2n1
[1]
  Ki: 88.8 nM

## Cc1cc(C)n2nc(N3CCNCC3)c(S(=O)(=O)c3ccccc3)c2n1
[1]
  Ki: 1380 nM

## Cc1cc(C)n2nc(NCCCN(C)C)c(S(=O)(=O)c3ccccc3)c2n1
[1]
  Ki: 764 nM

## Cc1cc(C)n2nc([S+](C)[O-])c(S(=O)(=O)c3ccccc3)c2n1 (stereo not given)
[1]
  Ki: 2960 nM

## Cc1cc(C)n2ncc(S(=O)(=O)c3ccccc3)c2n1
[1]
  Ki: 561 nM
